ChEMBL document CHEMBL4513216, “Probing the Open Global Health Chemical Diversity Library for Multistage-Active Starting Points for Next-Generation Antimalarials” (ACS Infect Dis, 2020)

Experiment: Toxicity liver stage against HepG2, at 10uM
Type: cell-based
Parameters: test concentration 10 uM, cell line HepG2-A16-CD81EGFP
Conditions: human, HepG2-A16-CD81EGFP cells; read-out: INHIBITION
In short: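 Uninfected HepG2-A16-CD81EGFP cells, 3 × 10^3 per well, 1536-well, plated on prespotted compound at 10 μM final, parasite-free screening media added to match infected plates; puromycin 10 μM positive, DMSO 0.5% negative; run in parallel with 48 h PbLuc assay at 37 °C, 5% CO2; viability by CellTiter-Glo luminescence, normalized to controls.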

Row | Structure (SMILES) | cytotoxicity at 10 µM [%]
1 | Cc1cc(C)nc(N2CCCC(C(=O)Nc3n[nH]c(C(C)C)n3)C2)n1 (stereo unspecified) | 8.04
2 | CCc1cnc(N2CCC3(CCN(CC)C3=O)CC2)nc1 | 1.61
3 | CNC(=O)N1CCC2(CC1)CN(C)c1ccc(F)cc12 | -4.78
4 | c1ccc(NCc2cn3c(n2)CN(Cc2ccoc2)CC3)nc1 | 10.4
5 | CCOCC1CN(CCOCc2ccccc2)Cc2c1cnn2C (stereo unspecified) | -132
6 | Fc1cnc(N2CCOCC3(CCCN(c4cnccn4)C3)C2)nc1 (stereo unspecified) | 10.6
7 | CCN1C(=O)[C@]2(CC[C@@H]3CN(C(=O)NCC(C)C)C[C@@H]32)N=C1C | 9.16
8 | CCc1ccc(NC(=O)N2C[C@H]3CC[C@@]4(N=C(C)N(C)C4=O)[C@H]3C2)cc1 | 11
9 | COCC1CN(C(=O)c2cccn2C)Cc2cnn(C)c21 (stereo unspecified) | 7.43
10 | Cc1cc(O)c(OCC(=O)/N=c2\[nH]c(C)cs2)cn1 | 6.36
11 | COC(=O)c1sccc1S(=O)(=O)NCC1(O)CCOc2ccccc21 (stereo unspecified) | -10.9
12 | CN(C(=O)c1ccccn1)c1nnc(C2CCOC2)s1 (stereo unspecified) | 0.07
13 | CN(C)Cc1cc(C2CCCN(S(=O)(=O)c3cccc(Cl)c3)C2)nn1C (stereo unspecified) | 0.288
14 | CCn1cc(-c2nccnc2C2CCCN(C(C)=O)C2)cn1 (stereo unspecified) | -6.03
15 | c1cc(C2CCCN2CC2CC2)n[nH]1 (stereo unspecified) | -1.75
16 | CNC(=O)c1cn[nH]c1C1CCN(Cc2sccc2C)C1 (stereo unspecified) | -21.2
17 | c1cnc(-c2cnc(N3CCCCC3)nc2C2CCCO2)cn1 (stereo unspecified) | -7.16
18 | Cc1n[nH]cc1C(=O)N1CCCC(c2cccc(-n3ccnc3)n2)C1 (stereo unspecified) | -9.69
19 | O=C(NC1CC1)c1cc(C(F)(F)F)cc(C(F)(F)F)n1 | 6
20 | COc1ccc(C2(c3nc(-c4cnn(C)c4)no3)CCOCC2)cc1 | 11.4
21 | CCOc1nnc(CN2CCC(c3cc4ccccc4[nH]3)CC2)s1 | 20.6
22 | c1cnc(NCCCOC2CCOCC2)nc1 | -2.96
23 | N#CC1(C(=O)N2CCOC(c3ccc(F)cc3)C2)CCCCC1 (stereo unspecified) | 3.85

Row | Structure (SMILES) | cytotoxicity at 10 µM [%]
24 | Cc1nc(CNc2ccccc2CCC(F)(F)F)cs1 | -8.47
25 | O=C(CC1CCCCC1)N1CCC(O)(C(F)(F)F)C1 (stereo unspecified) | -6.58
26 | CNC(=O)Cc1noc(-c2cc3c(s2)CCCC3)n1 | 0.403
27 | N#CCCCS(=O)(=O)NC1(c2cccc(Br)c2)CC1 | 2.99
28 | CCCOc1cc(CNC(=O)Nc2ccc(C)cc2)ccn1 | 2.99
29 | N#CC1COCCN1S(=O)(=O)c1ccc2c(c1)CCC2 (stereo unspecified) | 4.53
30 | CCOc1ccc(CC(=O)N(CCC(=O)OC)CC2CCCO2)cc1 (stereo unspecified) | 5.04
31 | O=C(NCC1(c2ccc(F)cc2)CCCC1)N1CCOC(CO)C1 (stereo unspecified) | 0.323
32 | COC(=O)c1ccc(NC(=O)CCc2ccco2)cc1 | -10.5
33 | CCCS(=O)(=O)N1CCCN(CCCOC)CC1 | 7.53
34 | O=C(NCC1CCC1)c1ccnc(-n2ccnc2)c1 | -3.67
35 | COc1ccccc1N1CCN(CC(=O)NC(C)c2ccco2)CC1 (stereo unspecified) | -2.58
36 | Cc1cc(NC(=O)N2CCCC(CO)C2)nn1-c1ccccc1Cl (stereo unspecified) | 8.23
37 | CC(C)c1noc(OCC(=O)N(C)C(C)C)n1 | -12.6
38 | NC(=O)CCNC(=O)Cc1cccc(I)c1 | -1.08
39 | O=C(NCC(c1cccs1)N1CCOCC1)c1ccc(F)cc1Cl (stereo unspecified) | -2.27
40 | CC(C)c1ccc(CS(=O)(=O)CC(=O)NCc2ccccc2F)cc1 | 8.31
41 | Cc1cc(C)n(CC2CN(CC(=O)Nc3cccnc3)CCO2)n1 (stereo unspecified) | -3.1
42 | O=C(c1csc(-c2ncccn2)n1)N1CCN(C2CCCC2)CC1 | 4.87
43 | Cc1cccc(S(=O)(=O)N2CSCC2C(=O)NCC2CC2)c1 (stereo unspecified) | -6.14
44 | COc1cccc2c1N(Cc1nc(C3CC3)no1)CCC2 | 11.2
45 | Cc1ncccc1C(=O)Nc1ccc2ccn(CCN(C)C)c2c1 | 4.08
46 | CCS(=O)(=O)CC(C)NC(=O)N(C)Cc1cc(Cl)cn1C (stereo unspecified) | -1.04

Row | Structure (SMILES) | cytotoxicity at 10 µM [%]
47 | Cc1nc(C(NC(=O)C2CCCC2)c2ccccc2F)no1 (stereo unspecified) | -3.79
48 | O=C(C[S+]([O-])Cc1ccccc1F)N1CCc2sccc2C1 (stereo unspecified) | -8.02
49 | CNS(=O)(=O)CC(=O)N(Cc1ccccc1)c1ccc(C)cc1 | 2.53
50 | O=C(CNc1cc(F)ccc1OC(F)F)NCC(F)(F)F | -2.79
51 | CC(C)CN1C(=O)C2(CCCC2)NC12CCSCC2 | -135
52 | O=C(c1ccc[nH]1)N(Cc1ccc(O)cc1)CC1CC1 | 8.43
53 | COCCCNC(=O)Cn1nnc(-c2cc3ccccc3o2)n1 | 6.43
54 | Cc1c(NC(=O)NC2CCCC2)cccc1C(=O)N1CCSCC1 | 11.8
55 | O=C(CN1CCOc2ccc(Cl)cc21)NCc1ncc[nH]1 | -0.307
56 | N#CCCN(CC(F)(F)F)C(=O)c1cc(-n2cccn2)ccn1 | 8.93
57 | COCCN1CCN(c2ccc(CN(C)C)cn2)CC1 | -7.41
58 | O=C(c1ccccc1O)N1CCN(C(=O)C2CCC2)CC1 | 2.42
59 | c1ccc(CN2CCCC2)c(CNc2cncc3nnnn23)c1 | 0.351
60 | CC(=O)Nc1ccc(C(=O)N2CCSCC2c2ccc(C)o2)cc1 (stereo unspecified) | 11.4
61 | N#Cc1ccc(OC2CCN(C(=O)COCC3CCCO3)CC2)cc1 (stereo unspecified) | 12.9
62 | CCCNC(=O)C1CCCN(Cc2ccc(-n3cncn3)c(C)c2)C1 (stereo unspecified) | 8.28
63 | OC(CN1CCOCC1)c1cc(Cl)ccc1Cl (stereo unspecified) | -1.57
64 | CCc1noc(CN(C)C(=O)COc2cccc(Cl)c2C)n1 | 3.86
65 | CCN(CC)CCCN1CCC(NC(=O)OC(C)(C)C)CC1 | 5
66 | CC1CCCN1C1CCN(C(=O)c2cccc(-c3ccoc3)c2)CC1 (stereo unspecified) | -9.63
67 | CS(=O)(=O)CC1(CNc2ccc(C#N)c(C(F)(F)F)c2)CC1 | 9.95
68 | Cc1nc(CC(C)C)sc1C(=O)N1CCC1 | 15.8
69 | CC(=O)N1CC[C@H]2OCC[C@@H](C(=O)Nc3cccnc3C)[C@H]2C1 | 0.0861

Row | Structure (SMILES) | cytotoxicity at 10 µM [%]
70 | Cc1ncc(-c2ccnc(N3CC[C@H](O)C3)n2)c(-c2cccnc2)n1 | -8.49
71 | Cn1nccc1C(=O)N1CCOC(Cc2ccc(F)cc2)C1 (stereo unspecified) | 5.08
72 | CC(C)c1nc(CN(C)Cc2ccc(O)c(C(=O)O)c2)cs1 | -4.24
73 | CCC(C)NC(=O)c1coc(COc2cccc(F)c2)n1 (stereo unspecified) | -146
74 | Cc1cccc2c1nc(COCC(=O)O)n2-c1ccc(N)nc1 | 1.77
75 | COc1cccc(CN2C[C@H]3CC[C@H]2C3)c1OCCN1CCOCC1 | 0.101
76 | Cc1cc(NCCc2c[nH]cn2)nc(-c2cccnc2)n1 | 2.49
77 | CCN1CCCC(CN2CCn3nc(CNC(=O)N(C)C)cc3C2)C1 (stereo unspecified) | -2.96
78 | Cc1nc(-c2ccccc2)c(C(=O)N2CCC3(CC(=O)NC3=O)C2)s1 (stereo unspecified) | -3.89
79 | Cc1[nH]c(=O)[nH]c(=O)c1CN1CCCC(CCc2ccc(F)cc2F)C1 (stereo unspecified) | -1.64
80 | CC(C)c1cc(-c2cnn(C)c2C2CC2)c(C#N)c(N)n1 | 28.5
81 | CN1CCN(C(=O)c2ccnc(N3CCOC(C(F)(F)F)C3)c2)CC1 (stereo unspecified) | -11.4
82 | CCc1ccc(CN2CCNC(C(=O)N3CCN(C)CC3)C2)nc1 (stereo unspecified) | 7.68
83 | CCC(=O)N1CCCC(Cn2cc(-c3ccc(F)cc3)nn2)C1 (stereo unspecified) | 2.89
84 | COc1cccc(OCC(=O)N2CCC3(CC2)[C@H](O)C[C@@H]3OC)c1 | 0.866
85 | CC(C)N1CCCC(C(=O)NC(C)(C)c2nnc(N)s2)C1 (stereo unspecified) | -2.4
86 | CS(=O)(=O)N1CCC(Oc2ccc(C(=O)NC3CCCC3)cc2Cl)CC1 | -1.02
87 | CC(=O)N[C@@H]1CN(Cc2ccc(F)cc2F)C[C@H]1c1ccc(C)o1 | 6.39
88 | C[C@@H]1CN(Cc2cc3ccccc3n2C)CC[C@]1(C)O | 8.35
89 | CC(=O)N1C[C@H](NS(=O)(=O)c2cccc(Cl)c2)[C@@H](C(C)C)C1 | 7.82
90 | Cn1ccnc1C(=O)N1CCCC1c1ccc(C(=O)N2CCOCC2)s1 (stereo unspecified) | -155
91 | Cn1c(Cn2cccn2)nnc1C1CCCN(c2ccncc2F)C1 (stereo unspecified) | -0.773
92 | CNCc1cc(F)ccc1Oc1ccc(F)cc1F | -11

Row | Structure (SMILES) | cytotoxicity at 10 µM [%]
93 | CNC(=O)NC(=O)C(C)N(C)CCCc1cc(-c2ccccc2)no1 (stereo unspecified) | -11.6
94 | O=C(c1ccc2c(c1)CCCC2)N1CCN(c2cnccn2)CC1 | -1.95
95 | Cc1cc2n(n1)CC(CNCc1ccc(-n3ccnc3C)nc1)CN2 (stereo unspecified) | -11.7
96 | COc1ccccc1C(O)CNC(=O)Nc1cccnc1OC (stereo unspecified) | -14.7
97 | Cc1nc(C2CCCN2C(=O)c2ccc3c(c2)nc(C)n3C)no1 (stereo unspecified) | -9.62
98 | CCn1cnnc1CNC(=O)N1CCC(C)CC1 | 2.64
99 | Cc1nc(C2CCCN2C(=O)Cn2cncn2)no1 (stereo unspecified) | -2.51
100 | Cc1cnn(CC2CCCCN2C(=O)c2cnc3n[nH]c(C)c3c2)c1 (stereo unspecified) | -26.2
101 | CCc1nc(CN2CCCN(C(=O)C3CCC3)CC2)cs1 | 5.41
102 | CCOc1ccnc(N2CCN(C(=O)c3cccc(C#N)c3)CC2)n1 | -3.34
103 | CC(C)(C)c1nnc(CN2CCn3c(nnc3C3CC3)C2)o1 | 4.45
104 | COCC1CN(Cc2cc(C)on2)Cc2cnn(C)c21 (stereo unspecified) | 6.22
105 | O=C(c1ccccc1)N1CCC[C@]2(C[C@@H](OCc3ccncc3)CO2)C1 | 5.25
106 | Cc1occc1C(=O)NCC1OCCc2cn(C)nc21 (stereo unspecified) | 4.33
107 | O=C(Cc1ccsc1)N1CCCC2(COCCN(CC3CC3)C2)C1 (stereo unspecified) | -127
108 | COc1ccc(C(=O)N2CC[C@@H]3[C@H](CC2)N(C)CCS3(=O)=O)cc1 | -117
109 | Cc1ccc(CN2CCC3(CC2)CCN(Cc2ccco2)CC3)cc1 | 2.44
110 | Cc1oc(C(C)C)cc1C(=O)N1C[C@@H]2CC[C@H]1CN(C(=O)N(C)C)C2 | -119
111 | O=C(NCCNS(=O)(=O)N1CCCCCC1)c1ncccc1O | -6.11
